Reference: ChEMBL document CHEMBL2321761, “Discovery of novel dual inhibitors of the wild-type and the most prevalent drug-resistant mutant, S31N, of the M2 proton channel from influenza A virus” (J Med Chem, 2013)

Each compound was assayed on Influenza A virus (assay: Inhibition of Influenza A virus wild type M2 proton channel expressed in Xenopus laevis oocyte at 100 uM after 2 mins by two-electrode […] clamp assay).
Method in brief: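 Full-length AM2 (WT) was expressed in Xenopus oocyte membranes and recorded by two-electrode voltage clamp during low-pH activation. Percent inhibition was read after only 2 min of exposure, before equilibrium was reached. IC50 values from this read-out are apparent kinetic values, not equilibrium dissociation constants.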

Structure (SMILES)	inhibition
COc1ccc(CNC23CC4CC(CC(C4)C2)C3)cc1O	46%
NCc1ccc(CNC23CC4CC(CC(C4)C2)C3)cc1	3%
Oc1ccc(CNC23CC4CC(CC(C4)C2)C3)cc1O	44%
CC(C)(C)OC(=O)Nc1ccc(CNC23CC4CC(CC(C4)C2)C3)cc1	13%
C[C@@H]1[C@@H](/N=C/c2ccc(O)cc2)C[C@H]2C[C@@H]1C2(C)C	91%
COc1ccccc1CNC12CC3CC(CC(C3)C1)C2	22%
Oc1cccc(CNC23CC4CC(CC(C4)C2)C3)c1	88%
c1cc2c(cc1CNC13CC4CC(CC(C4)C1)C3)OCO2	54%
c1ccc(CNC23CC4CC(CC(C4)C2)C3)cc1	77%
Oc1ccc(CNC23CC4CC(CC(C4)C2)C3)cc1F	65%
CC(=O)Nc1ccc(CNC23CC4CC(CC(C4)C2)C3)cc1	3%
Oc1ccc(CNC23CC4CC(CC(C4)C2)C3)cc1Cl	78%
COc1ccc(CNC23CC4CC(CC(C4)C2)C3)cc1	43%
Oc1ccccc1CNC12CC3CC(CC(C3)C1)C2	81%
NC(=O)c1ccc(CNC23CC4CC(CC(C4)C2)C3)cc1	7%
Oc1ccc(CNC23CC4CC(CC(C4)C2)C3)c(Cl)c1	78%
COc1ccc(CNC23CC4CC(CC(C4)C2)C3)c(OC)c1	16%
COc1ccc(CNC23CC4CC(CC(C4)C2)C3)c(O)c1	56%
CS(=O)(=O)c1ccc(CNC23CC4CC(CC(C4)C2)C3)cc1	45%
OCc1ccc(CNC23CC4CC(CC(C4)C2)C3)cc1	26%
Oc1cc(F)ccc1CNC12CC3CC(CC(C3)C1)C2	87%
O=[N+]([O-])c1ccc(CNC23CC4CC(CC(C4)C2)C3)cc1	49%
Oc1ccc(CNC23CC4CC(CC(C4)C2)C3)cc1	67%

Structure (SMILES)	inhibition
O=[N+]([O-])c1ccccc1CNC12CC3CC(CC(C3)C1)C2	48%
Fc1ccc(CNC23CC4CC(CC(C4)C2)C3)cc1	77%
c1cn(-c2ccc(CNC34CC5CC(CC(C5)C3)C4)cc2)cn1	4%
CC(=O)c1ccc(CNC23CC4CC(CC(C4)C2)C3)cc1	2%
Nc1ccc(CNC23CC4CC(CC(C4)C2)C3)cc1	31%
c1cc(-c2nnn[nH]2)ccc1CNC12CC3CC(CC(C3)C1)C2	6%
Oc1ccc(/C=N/C23CC4CC(CC(C4)C2)C3)cc1	81%
N#Cc1ccc(CNC23CC4CC(CC(C4)C2)C3)cc1	36%
Oc1ccc(CNC23CC4CC(CC(C4)C2)C3)c(O)c1	64%
c1cc(CNC23CC4CC(CC(C4)C2)C3)co1	73%
COc1ccc(CN(C)C23CC4CC(CC(C4)C2)C3)cc1	34%
OC1CCC(CNC23CC4CC(CC(C4)C2)C3)CC1 (racemic)	16%
c1cc2cn[nH]c2cc1CNC12CC3CC(CC(C3)C1)C2	79%
COc1ccc(COC23CC4CC(CC(C4)C2)C3)cc1	51%
c1cc(CNC23CC4CC(CC(C4)C2)C3)ccn1	6%
c1ccc(CNC23CC4CC(CC(C4)C2)C3)nc1	12%
COc1cc(O)ccc1CNC12CC3CC(CC(C3)C1)C2	0%
COC(=O)[C@H](Cc1cnc[nH]1)NCC12CC3CC(CC(C3)C1)C2	27%
c1nc2cc(CNC34CC5CC(CC(C5)C3)C4)ccc2[nH]1	26%
C[S+]([O-])c1ccc(CNC23CC4CC(CC(C4)C2)C3)cc1 (stereo unspecified)	2%
O=[N+]([O-])c1cc(CNC23CC4CC(CC(C4)C2)C3)ccc1O	66%
c1cnn(-c2ccc(CNC34CC5CC(CC(C5)C3)C4)cc2)c1	4%
COc1cc(CNC23CC4CC(CC(C4)C2)C3)ccc1O	76%
